molecular target: Signal transducer and activator of transcription 3 (Homo sapiens, UniProt P40763); assay: Inhibition of IFNgamma-induced STAT3 activation in human HeLa cells expressing STAT3 (unknown origin) preincubated for 15 mins followed by IFN-gamma addition measured after 6 hrs by luciferase reporter gene assay
How it was run: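 HeLa-STAT3-Luc reporter cells in DMEM with 10% heat-inactivated FBS. Compounds added 15 min before IFNγ (20 IU). Stimulated 6 h. Cells washed in PBS and lysed 15 min at room temperature in Tris-phosphate pH 7.8 lysis buffer. Luciferase read in centrifuged lysate supernatant. IC50 calculated.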

Signal transducer and activator of transcription 3, sequence (P40763 whole entry): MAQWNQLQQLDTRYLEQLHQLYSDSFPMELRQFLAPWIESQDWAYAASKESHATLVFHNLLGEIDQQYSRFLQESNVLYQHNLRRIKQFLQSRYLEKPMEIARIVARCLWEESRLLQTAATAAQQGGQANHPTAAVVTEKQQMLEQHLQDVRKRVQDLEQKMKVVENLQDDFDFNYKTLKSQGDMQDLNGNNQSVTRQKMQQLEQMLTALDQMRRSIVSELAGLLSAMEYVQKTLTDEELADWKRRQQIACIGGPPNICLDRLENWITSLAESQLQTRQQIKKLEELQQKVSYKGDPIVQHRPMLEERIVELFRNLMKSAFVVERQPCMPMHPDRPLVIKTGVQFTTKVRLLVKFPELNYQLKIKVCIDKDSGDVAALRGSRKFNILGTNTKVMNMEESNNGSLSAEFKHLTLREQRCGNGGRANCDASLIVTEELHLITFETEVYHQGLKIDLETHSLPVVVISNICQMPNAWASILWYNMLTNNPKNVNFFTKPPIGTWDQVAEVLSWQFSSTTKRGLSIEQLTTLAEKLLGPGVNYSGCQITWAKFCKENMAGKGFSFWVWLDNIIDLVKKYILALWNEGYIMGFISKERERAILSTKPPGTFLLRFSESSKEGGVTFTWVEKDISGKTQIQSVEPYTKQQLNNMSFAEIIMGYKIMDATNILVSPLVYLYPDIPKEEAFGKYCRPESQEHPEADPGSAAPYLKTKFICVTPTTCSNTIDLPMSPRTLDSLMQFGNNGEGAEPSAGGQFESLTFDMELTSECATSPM

SMILES	IC50
CC(=O)O[C@H]1CC/C(C)=C/CC[C@]2(C)O[C@@H]2C[C@]2(C(C)C)CC[C@@]1(C)O2	> 50 µM
C/C1=C\C[C@]2(C(C)C)CC[C@@](C)(O2)[C@H](O)CC/C(C)=C/CC1	> 50 µM
C/C1=C\C[C@]2(C(C)C)CC[C@@](C)(O2)[C@@H](OC(=O)Cc2ccccc2)CC/C(C)=C/CC1	> 50 µM
C/C1=C\CC[C@]2(C)O[C@@H]2C[C@]2(C(C)C)CC[C@@](C)(O2)[C@@H](O)CC1	> 50 µM
CC(=O)O[C@H]1CC/C(C)=C/CC/C(C)=C/C[C@]2(C(C)C)CC[C@@]1(C)O2	> 50 µM
C/C1=C\C[C@]2(C(C)C)CC[C@@](C)(O2)[C@@H](O)CC/C(C)=C/CC1 [Incensole]	15.8 µM
CC1=C2CC/C(C)=C/CC[C@]3(C)O[C@@H]3CC/C(C)=C/[C@@H]2OC1=O	> 50 µM
C/C1=C\CC/C(C)=C/C[C@](O)(C(C)C)CC/C(C)=C/CC1	> 50 µM
CC(=O)O[C@H]1CC[C@@]2(C)O[C@H]2CC/C(C)=C/C[C@]2(C(C)C)CC[C@@]1(C)O2	> 50 µM

molecular target: Transcription factor p65 (Human, UniProt Q04206); assay: Inhibition of NFkappaB p65 activation (unknown origin) expressed in human HeLa cells assessed as inhibition of TNFalpha-induced NFkappaB p65 nuclear accumulation pretreated with cells followed by TNFalpha addition by DAPI staining based microscopic analysis
Sequence (Q04206 whole entry): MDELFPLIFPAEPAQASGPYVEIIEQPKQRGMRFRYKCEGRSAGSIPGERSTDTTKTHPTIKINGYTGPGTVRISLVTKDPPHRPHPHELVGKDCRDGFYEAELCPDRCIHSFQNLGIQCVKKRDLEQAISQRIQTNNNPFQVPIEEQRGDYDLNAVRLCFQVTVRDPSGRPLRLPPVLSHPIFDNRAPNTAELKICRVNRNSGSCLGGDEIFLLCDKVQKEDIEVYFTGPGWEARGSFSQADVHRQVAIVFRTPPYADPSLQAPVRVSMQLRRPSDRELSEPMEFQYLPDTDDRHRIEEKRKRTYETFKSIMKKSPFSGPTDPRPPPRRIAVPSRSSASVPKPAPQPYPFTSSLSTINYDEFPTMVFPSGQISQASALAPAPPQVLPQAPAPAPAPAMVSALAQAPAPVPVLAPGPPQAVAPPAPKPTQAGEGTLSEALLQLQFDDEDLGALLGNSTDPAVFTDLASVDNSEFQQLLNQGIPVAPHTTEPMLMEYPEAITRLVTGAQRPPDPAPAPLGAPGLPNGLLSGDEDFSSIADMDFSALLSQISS

SMILES	IC50
CC(=O)O[C@H]1CC/C(C)=C/CC/C(C)=C/C[C@]2(C(C)C)CC[C@@]1(C)O2	> 100 µM

Source: BindingDB's records for doi:10.1021/acs.jnatprod.6b00141 (University of Eastern Piedmont, 2016)
